Assay results published in the array DNA melting data of Ke et al. (doi:10.1101/2024.01.08.574731).

Legend:
[1] = folding enthalpy; higher = less favourable; fluorescence melt of hairpins on a sequencing array, two-state fit; conditions: sodium 0.088 M
How it was run: (§1)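 Library hairpins on a sequenced MiSeq flow cell carried annealed Cy3 and quencher oligos, and their Cy3 fluorescence was imaged in 50 mM Na-HEPES pH 8.0 with 25 mM NaCl, in 2.5 °C steps up to 60 °C. Signals were normalised to Cy3 before quenching and to control constructs. Melting temperature and folding enthalpy were obtained from bootstrapped two-state fits, combined by inverse-variance weighting across four replicates, and the fitted temperatures were then raised by 9.35 °C to match UV melts.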

[2] = melting temperature; fluorescence melt of hairpins on a sequencing array, two-state fit, raised by 9.35 °C to match UV melts; conditions: sodium 0.088 M
How it was run: as §1

Sequence | folding enthalpy [1] | Tm [2]
CGGGCGGAAACGCATCCG ((((((....)))..))) | -15.9 kcal/mol | 44.3 °C
GCATTCGAAAGAAAGTGC ((((((....)))..))) | -12.4 kcal/mol | 30.4 °C
GTGGTCGGAAACAACCAC (((((.(....).))))) | -29.4 kcal/mol | 45.4 °C
GCGCATGGAAACACGCAC (.((.((....)).)).) | -13.8 kcal/mol | 29 °C
GTGTACGAAAGTACCAC ((((((....))).))) | -13.3 kcal/mol | 44.4 °C
GCAGTGCGAAAGCATCGC ((..(((....)))..)) | -14.9 kcal/mol | 55.2 °C
CGGCGCGGAAACGCACCG (((.(((....))).))) | -29.3 kcal/mol | 67.4 °C
TTTGCGAAAGCAAA (((((....))))) | -17.4 kcal/mol | 54.3 °C
GAAAGCGAAAGCTTCTTC ((((((....)))..))) | -24.5 kcal/mol | 53.5 °C
GAAGTGGGAAACTGCTTC ((((..(....)..)))) | -26.1 kcal/mol | 39.6 °C
GATCTTTATAAAGATC ((((((....)))))) | -38.4 kcal/mol | 45.5 °C
GGCCTAGGAAACTGGGTC (.((.((....)).)).) | -28.5 kcal/mol | 40.9 °C
GGTCGCGAAAGCGTACC ((((((....))).))) | -21.2 kcal/mol | 62 °C
GCTACCACGAAAGTGAGC (((..(((....)))))) | -15.3 kcal/mol | 33.3 °C
GATCATAGCCATGATC ((((((....)))))) | -44.5 kcal/mol | 47.5 °C
GACAGACGAAAGTCAGTC (((.(((....))).))) | -28.2 kcal/mol | 51.7 °C
GCCGTGCGAAAGCGCCGC ((.(.((....)).).)) | -14.4 kcal/mol | 50 °C
GAGTCCGAAAGGACCCTC ((((((....)))..))) | -10.3 kcal/mol | 43.5 °C
GATCATGCTTATGATC ((((((....)))))) | -35.9 kcal/mol | 48 °C
GAATGCGAAAGCACCTTC ((((((....)))..))) | -11.2 kcal/mol | 33.2 °C
GATCTGACATCAGATC ((((((....)))))) | -33.5 kcal/mol | 48.3 °C
GGCTTAGGAAACTAAGTC (.(((((....))))).) | -32.5 kcal/mol | 44.4 °C
GATCAACCTTTTGATC ((((((....)))))) | -29.7 kcal/mol | 41.8 °C

Sequence | folding enthalpy [1] | Tm [2]
GATCAATAGGTTGATC ((((((....)))))) | -34.3 kcal/mol | 45.1 °C
GCCTATACGAAAGTAGGC (((..(((....)))))) | -28.6 kcal/mol | 48.3 °C
GATCGTTCAACGATC ((((((...)))))) | -42 kcal/mol | 55.5 °C
GCAGATGCGAAAGCATGC (((..(((....)))))) | -13.6 kcal/mol | 47.9 °C
GCACGGCGAAAGCCTCGC ((..(((....)))..)) | -16.5 kcal/mol | 42 °C
GCCCTGGGAAACCAGAGC ((.((((....)))).)) | -28.7 kcal/mol | 45.5 °C
GGAATGTCGAAAGACTCC (((..(((....)))))) | -14.3 kcal/mol | 32.6 °C
CGCGGACTGTCCGCG ((((((...)))))) | -42.3 kcal/mol | 64.7 °C
GTAACCGAAAGGTTCTAC ((((((....)))..))) | -11.3 kcal/mol | 37.7 °C
GCCCTGCGAAAGCACTGC ((..(((....)))..)) | -6.98 kcal/mol | 24.6 °C
GAGTAGCGAAAGCTCCTC (((.(((....))).))) | -20 kcal/mol | 39.5 °C
GCCGACGAAAGTCTCGGC ((((((....)))..))) | -37.1 kcal/mol | 52 °C
GCCAAGCGAAAGCTATGC ((..(((....)))..)) | -13.2 kcal/mol | 33.9 °C
GGGGTACGAAAGTAGCCC (((.(((....))).))) | -42.7 kcal/mol | 67.7 °C
GATCACGAACGTGATC ((((((....)))))) | -42.4 kcal/mol | 67.3 °C
GTCTAGGGAAACTTAGAC (((((.(....).))))) | -36.3 kcal/mol | 37.4 °C
ACATGGAAACATGT (((((....))))) | -19.7 kcal/mol | 45 °C
GATCCGCAAACGGATC ((((((....)))))) | -42.2 kcal/mol | 58 °C
GGCGTCGGAAACAACGCC (((((.(....).))))) | -40.6 kcal/mol | 55.2 °C
GAGTAGGGAAACCTACCC (.(((((....))))).) | -15.4 kcal/mol | 35.1 °C
GGCCCCACGAAAGTGGCC (((..(((....)))))) | -11.8 kcal/mol | 44.7 °C
GATCCCCGGAGGGATC ((((((....)))))) | -19.2 kcal/mol | 59.5 °C
GTTTGTCGAAAGACGAAC (((.(((....))).))) | -39 kcal/mol | 53.1 °C

Sequence | folding enthalpy [1] | Tm [2]
GCATCTGGAAACAGACGC ((.((((....)))).)) | -33 kcal/mol | 44.2 °C
GGGTGCGAAAGCAAACCC ((((((....)))..))) | -29.3 kcal/mol | 55.9 °C
GCTATGCGAAAGCGAAGC (((..((....))..))) | -16.4 kcal/mol | 44.2 °C
GTCTCCGAAAGGATGGAC ((((((....)))..))) | -17.6 kcal/mol | 35.2 °C
GGCATCCGAAAGGACGCC (((.(((....))).))) | -48.8 kcal/mol | 57.2 °C
GATCTGGCGACAGATC ((((((....)))))) | -44.1 kcal/mol | 55.8 °C
GATCCGCGGCCGGATC ((((((....)))))) | -38.4 kcal/mol | 56 °C
GTGAACGAAAGTTGCCAC ((((((....)))..))) | -9.75 kcal/mol | 25.9 °C
GGCTCGGGAAACCGGGTC (.(.(((....))).).) | -28.2 kcal/mol | 46.9 °C
GAGGAGGGAAACCTCTTC ((.((((....)))).)) | -27.7 kcal/mol | 47.8 °C
GATCCTGTTAAGGATC ((((((....)))))) | -48.7 kcal/mol | 65.7 °C
GCTGTTGGAAACAATGGC ((..(((....)))..)) | -27.4 kcal/mol | 39.9 °C
GCAGCGCGAAAGCCATGC (((..((....))..))) | -14.9 kcal/mol | 45.1 °C
GATCTCTCCGGAGATC ((((((....)))))) | -39.6 kcal/mol | 56.2 °C
GATCCCATAGGGGATC ((((((....)))))) | -32.9 kcal/mol | 60.4 °C
GCACCCCCGAAAGGGTGC (((..(((....)))))) | -30.6 kcal/mol | 66.6 °C
GCGATGCGAAAGCAGTGC ((..(((....)))..)) | -22.7 kcal/mol | 58.3 °C
GATCTCGTGGAGATC ((((((...)))))) | -39 kcal/mol | 54.5 °C
GGCTCTGGAAACAGGGCC (((.(((....))).))) | -27.7 kcal/mol | 58.1 °C
GGTCCCGAAAGGGTCACC ((((((....)))..))) | -12.2 kcal/mol | 39.4 °C
GCCTCGGGAAACTGAGGC (((((.(....).))))) | -37.1 kcal/mol | 59.4 °C
GCAAGACCGAAAGGTTGC (((..(((....)))))) | -22.6 kcal/mol | 48.2 °C
GCTGTAGGAAACCACAGC (((((.(....).))))) | -36.3 kcal/mol | 47.5 °C

Sequence | folding enthalpy [1] | Tm [2]
GTTTGCGAAAGCAGAAC ((((((....))).))) | -13.7 kcal/mol | 44.5 °C
GGTACTCGAAAGAGACC (((.(((....)))))) | -23.6 kcal/mol | 43.1 °C
GTGTGGGGAAACCCGTAC ((..(((....)))..)) | -20.8 kcal/mol | 33.5 °C
GCTCACGAAAGTGTTAGC ((((((....)))..))) | -21.6 kcal/mol | 40.8 °C
GCGGGATTCCGC ((((....)))) | -20.5 kcal/mol | 59.1 °C
GATCTTAAACAAGATC ((((((....)))))) | -24.9 kcal/mol | 38.7 °C
GTGCACGAAAGTGTTCAC ((((((....)))..))) | -12.3 kcal/mol | 37.4 °C
GCTTGGCGAAAGCGAGGC ((.(.((....)).).)) | -15.3 kcal/mol | 43.3 °C
GATGGCGAAAGCCGATC ((((((....))).))) | -15.4 kcal/mol | 47.6 °C
GGGCGCGAAAGCGATCCC ((((((....)))..))) | -14.3 kcal/mol | 58.5 °C
GTGGATACGAAAGTACAC (((..(((....)))))) | -13.5 kcal/mol | 36.8 °C
GATCCGGTGCCGGATC ((((((....)))))) | -59.2 kcal/mol | 58 °C
GCGTTAGGAAACTAACAC (.(((((....))))).) | -16.2 kcal/mol | 35.9 °C
GGCACAGGAAACCGTGCC (((((.(....).))))) | -43.9 kcal/mol | 56.8 °C
GCCCCGCGAAAGCAGAGC ((.(.((....)).).)) | -11.5 kcal/mol | 32.8 °C
CGTGTGCGGAAACGCACG (((..(((....)))))) | -6.54 kcal/mol | 54.5 °C
GACCCTGGAAACAAGGTC ((((.((....)).)))) | -27.1 kcal/mol | 35.3 °C
GCAGCAGCGAAAGCTTGC (((..(((....)))))) | -13.6 kcal/mol | 43.5 °C
GTAATTGGAAACAGTTAC ((((.((....)).)))) | -21.2 kcal/mol | 35.9 °C
GATCTGGGCGCAGATC ((((((....)))))) | -37.7 kcal/mol | 53.5 °C
GTAGACGAAAGTCATAC ((((((....))).))) | -12.8 kcal/mol | 39.9 °C
GATCCGTGCCGGATC ((((((...)))))) | -44.5 kcal/mol | 57.9 °C
CGGCCGGAAACGGGCCCG ((((((....)))..))) | -9.66 kcal/mol | 46.8 °C
